For one test, the system named is Cryptosporidium parvum. The test is described as follows: Binding affinity to Cryptosporidium parvum recombinant H6-NBD1 of ABC3 transporter expressed in Escherichia coli BL21(DE3) assessed as intrinsic fluorescence quenching at 100 uM relative to control.
Conditions: not given; call rule not given here
In short, it runs like this: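 His6-tagged NBD1 purified on Ni-NTA, dialyzed against 50 mM Tris pH 7.3/100 mM KCl/0.02% HECAMEG/20% glycerol. Protein 0.25–0.5 μM in 50 mM Tris pH 7.3, 100 mM KCl, 0.02% HECAMEG; compounds 100 μM from DMSO stocks (≤2.5% DMSO), 30 min at 20 ± 2 °C. Excitation 295 nm, emission 328 nm; % of dialysis-buffer/solvent control; triplicates, 3 separate experiments.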
Turning to `Nc1ncnc2c1ncn2[C@@H]1O[C@H](COP(=O)(O)OP(=O)(O)OP(=O)(O)O)[C@H]2OC3(O[C@H]21)C([N+](=O)[O-])=CC(=[N+]([O-])[O-])C=C3[N+](=O)[O-]` (some centres undefined) [TNP-ATP], the Activity amounted to 33.1%.

For the compound `Cc1nc(Cn2ncc3c2C(=O)C=CC3=O)cs1`, the Activity stood at 21.6%.

In the case of `CC(C)(C)OC(=O)NCCCn1ccc(=O)c2c1ncn2Cc1ccccc1`, the Activity was found to be 96.1%.

On to `CCOC(=O)CCCn1ccc(=O)c2c1ncn2Cc1ccccc1`, for which the Activity came out at 80.1%.

For `CCOC(=O)Cn1ccc(=O)c2c1ncn2Cc1ccccc1`, the Activity is 85.5%.

With `O=C1C=CC(=O)c2c1cnn2Cc1ccccc1`, the Activity came to 22.9%.

`CC(C)(C)OC(=O)NCCCCCCn1ccc(=O)c2c1ncn2Cc1ccccc1`: the Activity is 60.8%.

Take `CC(=O)[C@H]1CC[C@H]2[C@@H]3CCC4=CC(=O)CC[C@]4(C)[C@H]3CC[C@]12C`: the Activity turned out to be 71.7%.

In the case of `CCOC(=O)C(C)n1ccc(=O)c2c1ncn2Cc1ccccc1` (racemic), the Activity turned out to be 69.3%.

System in another test: not listed separately
Kind of test: Inhibition of Cryptosporidium parvum recombinant H6-NBD1 of ABC3 transporter ATPase activity expressed in Escherichia coli BL21(DE3) after 10 mins.
Conditions: not given
In short, it runs like this:
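Purified His6-NBD1 (2.5 μM final) incubated 10 min at 37 °C in 50 mM Tris pH 7.3, 100 mM KCl, 4 mM MgCl2, 0.02% HECAMEG with serially diluted compounds at various ATP concentrations. Reaction products quantified in triplicate by reverse-phase HPLC, detection at 254 nm; inhibition type and Ki by non-linear regression.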
For `CC(C)(C)OC(=O)NCCCCCCn1ccc(=O)c2c1ncn2Cc1ccccc1`, the Ki entry was “Not Active”.

The same test, now with this note: read-out: Ki.
In the case of `Nc1ncnc2c1ncn2[C@@H]1O[C@H](COP(=O)(O)OP(=O)(O)OP(=O)(O)O)[C@H]2OC3(O[C@H]21)C([N+](=O)[O-])=CC(=[N+]([O-])[O-])C=C3[N+](=O)[O-]` (some centres undefined) [TNP-ATP], the Ki amounted to 36.6 µM.

For `Cc1nc(Cn2ncc3c2C(=O)C=CC3=O)cs1`, the Ki came to 116 µM.

In the case of `CC(C)(C)OC(=O)NCCCn1ccc(=O)c2c1ncn2Cc1ccccc1`, the inhibitory constant (Ki) stood at 539 µM.

Take `CCOC(=O)C(C)n1ccc(=O)c2c1ncn2Cc1ccccc1` (racemic): the Ki stood at 232 µM.

Values taken from ChEMBL document CHEMBL1165882, “Synthesis and modulation properties of imidazo[4,5-b]pyridin-7-one and indazole-4,7-dione derivatives towards the Cryptosporidium parvum CpABC3 transporter” (Eur J Med Chem, 2010).
